Only some compounds are listed: those with a hit (about 2.9% of all), similar ones and a draw of the others.
Cneo AK release: Cryptococcus neoformans lysis via adenylate kinase release | hit rate 0.2% among 360,000 | C. neoformans lysis, adenylate kinase release luminescence, 4 h; normalised: neutral wells 0, clomiphene wells 100 | lysis activity, % at 15 µM;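 active = mean lysis activity across replicates of at least 80%, whatever share of replicates individually reach that level; inactive = mean lysis activity below 80%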
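Schedule: static 4 h at 37 °C with compound, 1 h detection; system: C. neoformans cells; benchmarks: Clomiphene as positive control; buffer or medium: fresh YPD medium; measure: luminescence rise reflecting yeast cell lysis; measured by: luminescent adenylate kinase detection reagent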
CDK5 inh: inhibitors of human CDK5/p35 kinase | Q00535+Q15078 | Recombinant CDK5/p35, ADP-Glo luminescence, 60 min | inhibition, % at 10 µM | hit rate 0.01% among 330,000 | AID 488839;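 active = highest replicate inhibition of at least 50% and at least 75% of replicates reaching 50%; inconclusive = only one of the two criteria met; inactive = both criteria failed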;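 also: plate controls were DMSO neutral control for no effect and GW8510 at 10 µM for full effect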
HIV Env fusion: blocks HIV Env-driven cell-cell fusion | HeLa-JRFL Env/CEM21 cell fusion, luciferase | inhibition, % at 12.3 µM | hit rate 1.1% among 360,000;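 active = mean replicate inhibition score of at least 50 and every replicate individually at or above 50; inconclusive = only one of the two criteria met; inactive = mean below 50 and not all replicates reaching 50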;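 also: 0% = plate neutral controls and 100% = maraviroc near 300 nM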
PAX8 inh HTS: PAX8 transcriptional activity inhibition. RMG-I TPO-luciferase reporter, SteadyGlo, 24 h. inhibition, % at 12.6 µM. hit rate 1.2% among 360,000;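 active = mean replicate inhibition at least 60% with every replicate also reaching 60%; inconclusive = only one of the two criteria is met; inactive = mean below 60% and not all replicates reaching 60%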;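 also: luciferase light reporting Pax8 driven TPO promoter activity; plate controls were median of neutral control wells for no effect and mitoxantrone controls for full effect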
INS-1E GSIS act: GLuc luminescence reporter in INS-1E cells, primary screen for activators of glucose-dependent secretion of insulin; INS-1E GLuc reporter insulin secretion, 2-3 h; activation, % at 16.6 µM; hit rate 0.61% among 370,000; AID 743287;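 active = lowest replicate activation of at least 40%, so every replicate reaches that level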;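 also: 0% = median of neutral control wells and 100% = median of IBMX positive control wells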
dFosB act: enhances mouse delta FosB homodimer DNA binding. P13346. purified delta FosB, TAMRA-CDK5 oligo fluorescence polarization; percent of positive-control signal above neutral wells. activation, % at 25 µM. hit rate 0.99% among 340,000;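 active = mean activation above about 17%, with every replicate also reaching it, limit read from the data, passing the limit was not always enough; inconclusive = only one of the two conditions met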
Target sequence (P13346 whole entry, looked up): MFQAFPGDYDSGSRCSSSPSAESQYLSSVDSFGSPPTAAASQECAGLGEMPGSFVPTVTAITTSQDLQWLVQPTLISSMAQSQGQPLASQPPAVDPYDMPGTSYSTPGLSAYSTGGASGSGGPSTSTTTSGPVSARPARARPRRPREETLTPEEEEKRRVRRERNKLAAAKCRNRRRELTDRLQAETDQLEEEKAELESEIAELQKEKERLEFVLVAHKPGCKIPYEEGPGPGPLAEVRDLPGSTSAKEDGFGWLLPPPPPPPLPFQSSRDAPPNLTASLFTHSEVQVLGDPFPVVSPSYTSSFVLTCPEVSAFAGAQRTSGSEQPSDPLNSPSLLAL
Active calls of the source: *; ? = inconclusive; nt = not tested or not shown; ! = not active in a repeat; [ ] = remark or other dose.

SMILES	Cneo AK release	CDK5 inh	HIV Env fusion	PAX8 inh HTS	INS-1E GSIS act	dFosB act
COc1ccc(-c2cc(NC=O)c3ncc(-c4ccc(C(C)=O)cc4)n3c2)cn1	0.0	nt	-58.4	64.8*	-8.1	nt
CC(C)CC(COCc1ccc(C(F)(F)F)cc1)N1CCN(C(=O)c2ccc(C(F)(F)F)cc2)CCC1=O (stereo not given)	3.6	0.2	57.5*	21.4	-23.6	-14.7
O=C(NCc1cccnc1)c1c[nH]c2cc3c(cc2c1=O)OCCO3	-8.5	-1.2	74.6*	nt	nt	-24.0
CC1(C)C(c2ccccn2)=[N+]([O-])C(C)(C)N1O	-1.5	-1.0	nt	nt	nt	0.5
COCC#Cc1ccc2c(c1)O[C@@H](CN(C)Cc1ccc(F)cc1)[C@@H](C)CN([C@@H](C)CO)S2(=O)=O	0.1	nt	2.2[16.7 µM]	nt	-14.0	nt
CC(C)N1CCc2c(sc(NC(=O)c3ccc(C(=O)c4ccccc4)cc3)c2C(N)=O)C1	3.5	0.9	-6.2	10.1	-10.7	29.2*
C[C@H]1CCCCO[C@H](CN(C)C)[C@@H](C)CN([C@@H](C)CO)C(=O)c2cc(NC(=O)Cc3ccccc3)ccc2O1	2.0	nt	20.3[16.7 µM]	-3.0	22.5	nt
COc1ccc(NC(=O)Nc2ccc3c(c2)C(=O)N([C@@H](C)CO)C[C@H](C)[C@@H](CN(C)Cc2ccc4c(c2)OCO4)OCCCC[C@H](C)O3)cc1	-2.0	nt	13.2[16.7 µM]	-8.7	-34.3	nt
C[C@H]1CCCCO[C@@H](CN(C)Cc2ccc(C(F)(F)F)cc2)[C@@H](C)CN([C@@H](C)CO)C(=O)c2cc(NS(=O)(=O)c3ccccc3)ccc2O1	-4.1	nt	-0.8[16.7 µM]	86.8*	-26.5	nt
C[C@H](CO)N1C[C@H](C)[C@@H](CN(C)C(=O)Nc2ccc(F)cc2)Oc2c(NC(=O)c3ccc(-c4nccs4)cc3)cccc2C1=O	4.3	nt	6.4[16.7 µM]	-21.5	9.8	nt
O=C(C1CC1)N1CC(=O)N2[C@H](CO)[C@@H](c3ccc(-c4cccnc4)cc3)[C@@H]2C1	nt	nt	nt	5.0	0.8	nt
Cc1ccc(S(=O)(=O)N2CCCCC2CCNC(=O)C(=O)NCc2ccccc2)cc1 (stereo not given)	5.6	-0.5	nt	52.6	-33.9	-5.6
C[C@H](CO)N1C[C@H](C)[C@H](CN(C)Cc2ccc(C(F)(F)F)cc2)OCCCC[C@H](C)Oc2ccc(NS(=O)(=O)c3ccccc3)cc2C1=O	-3.9	nt	17.7[16.7 µM]	99.3*	-10.5	nt
COc1ccc(C(=O)C2CCN(C(=O)c3ccc(C)cc3)CC2)cc1	1.7	1.0	85.9*	4.9	nt	-0.8
COC(=O)c1ccsc1NC(=O)CS(=O)(=O)c1ccccc1	0.7	-1.2	-10.8	-11.1	24.2	-1.1
CCC/C=C(\CCC)C(NS(=O)(=O)c1cccc2cccnc12)c1ccc(C(=O)OC)cc1 (stereo not given)	nt	nt	90.0*	6.4	2.3	nt
COc1ccc(C2=Nn3c(nnc3-c3cccnc3)SC2)cc1	nt	-1.8	-28.0	11.3	26.8	-38.6
CC(C)c1ccc(-c2nc3ccccc3s2)cc1	nt	1.7	24.5	87.9*	-0.8	-9.1
COc1ccc(-c2c[n+](CC(=O)c3cccs3)c3n2CCC3)cc1	nt	5.8	-0.6	15.0	-11.3	-4.3
CCCOc1ccc2cc(-c3ccccn3)c(=O)oc2c1	-4.8	3.6	2.9	73.8*	-8.9	-10.5
CCCC(=O)NC(c1ccccc1OC)c1ccc2cccnc2c1O (stereo not given)	nt	-0.3	nt	nt	nt	-12.7
O=C(C[C@@H]1CC[C@@H]2[C@H](COC[C@H](O)CN2Cc2ccc(Oc3ccccc3)cc2)O1)N1CCN(c2ccccc2)CC1	4.4	nt	17.8[16.7 µM]	61.7*	-4.7	nt
O=C(c1ccc2c(c1)OCO2)N1CCN(c2ccc(C(F)(F)F)cn2)CC1	nt	-1.8	nt	131.9*	-31.9	0.0
CC(=O)c1cccc(Nc2nc(-c3cccc([N+](=O)[O-])c3)cs2)c1	-1.5	-0.8	71.5*	nt	nt	8.5
CO[C@@H]1CN(C)C(=O)c2cc(NC(=O)c3ccccc3)ccc2OC[C@@H](C)N(C(=O)C2CC2)C[C@@H]1C	47.7	nt	-38.4[16.7 µM]	nt	5.0	nt
SMILES	Cneo AK release	CDK5 inh	HIV Env fusion	PAX8 inh HTS	INS-1E GSIS act	dFosB act
C[C@@H]1CN([C@H](C)CO)C(=O)c2cccc(NC(=O)c3ccncc3)c2O[C@H]1CN(C)CC1CCCCC1	-6.6	nt	93.4*[16.7 µM]	-0.3	2.9	nt
CO[C@H](CN(C)S(=O)(=O)c1ccc(Cl)cc1)[C@H](C)CN([C@H](C)CO)S(=O)(=O)c1cccc(Cl)c1	-10.4	nt	56.0*[16.7 µM]	3.4	-33.1	nt
CN1C(=O)/C(=C\c2ccncc2)SC1=Nc1ccccc1	nt	13.6	nt	nt	66.7*	-6.7
O=C1c2c(O)ccc(O)c2C(=O)c2c(NCCNCCO)ccc(NCCNCCO)c21	-0.8	1.0	58.0*	105.9*!	-0.5	-276.2
CCCC#Cc1ccc([C@@H]2[C@H](CO)N3CCCCN(C(=O)NC4CCCC4)C[C@@H]23)cc1	-5.3	nt	nt	-29.1	-20.9	nt
COc1ccc(N/N=C/c2c(C(=O)O)ccc3ccccc23)cc1	-0.5	0.3	9.2	62.2*	-8.7	-3.1
C[C@H]1CCCCO[C@@H](CN(C)C(=O)Nc2ccc(C(F)(F)F)cc2)[C@@H](C)CN([C@@H](C)CO)C(=O)c2cc(NS(=O)(=O)c3ccc(F)cc3)ccc2O1	8.9	nt	61.3*[16.7 µM]	-21.0	11.7	nt
CO[C@@H]1CN(C)C(=O)c2ccc(NC(C)=O)cc2OC[C@H](C)N(Cc2cncnc2)C[C@H]1C	-1.1	nt	-3.4[16.7 µM]	nt	17.2	nt
CCN(CC)CCCNC1=C(Cl)C(=O)c2ccccc2C1=O	0.0	-0.2	8.2	69.9*	-17.9	-1.4
CCC(=O)N(C)C[C@H]1Oc2cc(-c3cccc(C#N)c3)ccc2S(=O)(=O)N([C@H](C)CO)C[C@@H]1C	-0.2	nt	3.8[16.7 µM]	nt	-3.5	nt
CC(C)NC(=O)Nc1ccc2c(c1)CC(=O)N([C@@H](C)CO)C[C@@H](C)[C@H](CN(C)S(=O)(=O)c1cccs1)O2	-0.1	nt	0.4[16.7 µM]	-17.4	14.9	nt
Cc1ccccc1-c1nc(-c2ccccn2)no1	nt	4.2	1.7	72.6*	-1.5	-2.3
Cc1ccc(S(=O)(=O)Nc2ccc3c(c2)C(=O)N([C@@H](C)CO)C[C@H](C)[C@H](CN(C)Cc2ccc4c(c2)OCO4)OCCCC[C@@H](C)O3)cc1	0.4	nt	-24.3[16.7 µM]	26.3	-29.8	nt
COc1ccc(NC(=O)Nc2ccc3c(c2)C(=O)N([C@H](C)CO)C[C@@H](C)[C@H](CN(C)S(=O)(=O)c2ccc(OC)cc2)OCCCC[C@@H](C)O3)cc1	-0.8	nt	1.0[16.7 µM]	12.6	0.5	nt
CC1=CC(=C(C#N)C#N)C=C(C)N1CCN1CCN(C(=O)Nc2ccc(Cl)c(Cl)c2)CC1	nt	0.7	21.0	-3.3	4.5	50.3*
CC(=O)N(C)C[C@H]1Oc2cc(C#Cc3ccc(F)cc3)ccc2S(=O)(=O)N([C@H](C)CO)C[C@H]1C	-4.5	nt	nt	13.0	-10.8	nt

Source: PubChem
